Experimental data from ChEMBL document CHEMBL1140556, “Design, structure-activity relationship, and pharmacokinetic profile of pyrazole-based indoline factor Xa inhibitors” (Bioorg Med Chem Lett, 2007).

Experiments:
Coagulation factor X = Coagulation factor X (Homo sapiens, UniProt P00742); experiment: Inhibition of human factor 10a
Procedure, shortened: (§1)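 Ki values were measured against the purified human enzymes.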

Plasma = experiment: Anticoagulant potency in human plasma assessed as concentration required to double prothrombin time; assay type: functional
Prothrombin = Prothrombin (Homo sapiens, UniProt P00734); experiment: Inhibition of human thrombin
[1] = Apparent permeability across Caco-2 cells; assay type: ADME, cell-based; settings: human
Trypsin = Trypsin (Homo sapiens, UniProt P07477+P07478+P35030); experiment: Inhibition of human trypsin; assay type: protein assay; procedure, shortened: as §1
[2] = Oral bioavailability in dog at 0.2 mg/kg; assay type: ADME, organism-based, Canis lupus familiaris; settings: in vivo
Procedure, shortened: (§2)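 Cassette (N-in-1) dosing, with compounds given together at 0.5 mg/kg iv and 0.2 mg/kg po; one animal per route (n = 1). Clearance, steady-state volume of distribution, oral half-life and oral bioavailability (F%) were derived from plasma levels.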

[3] = Half life in dog at 0.2 mg/kg, po; assay type: ADME, organism-based, Canis lupus familiaris; parameters: dose 0.2 mg/kg, route oral; settings: in vivo; procedure, shortened: as §2
[4] = (§3) Volume of distribution at steady state in dog at 0.5 mg/kg, iv and 0.2 mg/kg, po; assay type: ADME, organism-based, Canis lupus familiaris; settings: in vivo, read-out: Vdss; procedure, shortened: as §2
[5] = Clearance in dog at 0.5 mg/kg, iv and 0.2 mg/kg, po; assay type: ADME, organism-based, Canis lupus familiaris; settings: in vivo; procedure, shortened: as §2
Canis familiaris = experiment: as §3; assay type: ADME, organism-based, Canis lupus familiaris; settings: in vivo; procedure, shortened: as §2

Chain of Coagulation factor X (P00742 41-179 limits assumed): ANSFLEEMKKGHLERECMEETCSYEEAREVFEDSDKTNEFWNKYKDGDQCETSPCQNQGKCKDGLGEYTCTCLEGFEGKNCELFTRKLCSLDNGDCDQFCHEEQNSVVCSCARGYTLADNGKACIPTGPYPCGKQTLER
Chain of Coagulation factor X (P00742 235-488 limits assumed): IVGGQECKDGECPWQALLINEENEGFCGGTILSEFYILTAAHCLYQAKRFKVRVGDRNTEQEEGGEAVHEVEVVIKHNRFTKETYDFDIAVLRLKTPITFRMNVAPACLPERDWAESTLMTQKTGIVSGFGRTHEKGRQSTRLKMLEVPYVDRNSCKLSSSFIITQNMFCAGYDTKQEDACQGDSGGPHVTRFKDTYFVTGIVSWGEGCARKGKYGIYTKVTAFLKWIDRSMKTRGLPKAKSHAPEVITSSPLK

Row | Compound | Ki (Coagulation factor X) [nM] | Ki (Prothrombin) [nM] | Ki (Trypsin) [nM] | also measured
1 | CS(=O)(=O)c1ccccc1-c1ccc2c(c1)CCN2C(=O)c1cc(C(N)=O)nn1-c1ccc2onc(N)c2c1 | 0.82 | > 20000 | – | Activity (Plasma): 41 µM
2 | CN(C)Cc1ccccc1-c1ccc2c(c1)CCN2C(=O)c1cc(C(F)(F)F)nn1-c1ccc2onc(N)c2c1 | 19 | 19200 | – | –
3 | CN(C)Cc1ccccc1-c1ccc2c(c1)CCN2C(=O)c1cc(C(N)=O)nn1-c1ccc2onc(N)c2c1 | 1 | – | > 20000 | Papp [1]: 0.3 ×10⁻⁶ cm/s; Activity (Plasma): 3 µM
4 | CS(=O)(=O)c1ccccc1-c1ccc2c(c1)N(C(=O)c1cc(C(N)=O)nn1-c1ccc3onc(N)c3c1)CC2 | 1400 | – | – | –
5 | NC(=O)c1cc(C(=O)N2CCc3cc(N4CCCCC4=O)ccc32)n(-c2ccc3onc(N)c3c2)n1 | 2.4 | – | – | Papp [1]: 0.1 ×10⁻⁶ cm/s; bioavailability [2]: 6%; half-life [3]: 1.6 h; Vd [4]: 0.2 L/kg; clearance [5]: 3.67 mL/min/kg; Activity (Plasma): 3.3 µM
6 | NC(=O)c1cc(C(=O)N2CCc3cc(N4CCCCCC4=O)ccc32)n(-c2ccc3onc(N)c3c2)n1 | 15 | – | – | –
7 | CS(=O)(=O)c1ccccc1-c1ccc2c(c1)OCCN2C(=O)c1cc(C(F)(F)F)nn1-c1ccc2onc(N)c2c1 | 71 | > 21000 | – | –
8 | CN(C)Cc1nccn1-c1ccc2c(c1)CCN2C(=O)c1cc(C(N)=O)nn1-c1ccc2onc(N)c2c1 | 2.2 | – | – | –
9 | CC(=O)N(C)Cc1nccn1-c1ccc2c(c1)CCN2C(=O)c1cc(C(N)=O)nn1-c1ccc2onc(N)c2c1 | 4.8 | – | – | –
10 | CS(=O)(=O)c1ccccc1-c1ccc2c(c1)CCN2C(=O)c1cc(C(F)(F)F)nn1-c1ccc2onc(N)c2c1 | 1.5 | > 21000 | > 2500 | Activity (Plasma): 26 µM
11 | NC(=O)c1cc(C(=O)N2CCc3ccc(N4CCCCCC4=O)cc32)n(-c2ccc3onc(N)c3c2)n1 | 1100 | – | – | –
12 | CS(=O)(=O)c1ccccc1-c1ccc2c(c1)CCCN2C(=O)c1cc(C(F)(F)F)nn1-c1ccc2onc(N)c2c1 | 2000 | > 6300 | > 4200 | –
13 | CS(=O)(=O)c1ccccc1-c1ccc2c(c1)C(=O)CCN2C(=O)c1cc(C(F)(F)F)nn1-c1ccc2onc(N)c2c1 | 500 | > 21000 | > 4200 | –
14 | CN(C)CC(=O)N(C)c1ccc2c(c1)N(C(=O)c1cc(C(N)=O)nn1-c1ccc3onc(N)c3c1)CC2 | 350 | – | – | –
15 | CN(Cc1nccn1-c1ccc2c(c1)CCN2C(=O)c1cc(C(N)=O)nn1-c1ccc2onc(N)c2c1)S(C)(=O)=O | 6.9 | – | – | –
16 | Nc1noc2ccc(-n3nc(C(F)(F)F)cc3C(=O)N3CCCCc4cc(-c5ccccc5S(N)(=O)=O)ccc43)cc12 | 3400 | > 6300 | > 4200 | –
17 | Nc1noc2ccc(-n3nc(C(F)(F)F)cc3C(=O)N3CCc4cc(-c5ccccc5CN5CCCC5)ccc43)cc12 | 4.9 | 15000 | > 40000 | Vd [4]: 20 L/kg; clearance [5]: 123 mL/min/kg
18 | NC(=O)c1cc(C(=O)N2CCc3cc(-c4ccccc4CN4CCCC4)ccc32)n(-c2ccc3onc(N)c3c2)n1 | 0.63 | – | – | Papp [1]: 0.7 ×10⁻⁶ cm/s; Vd [4]: 6.2 L/kg; clearance [5]: 59.5 mL/min/kg; Activity (Plasma): 2.1 µM
19 | NC(=O)c1cc(C(=O)N2CCc3cc(-n4ccccc4=O)ccc32)n(-c2ccc3onc(N)c3c2)n1 | 0.2 | – | – | Papp [1]: 0.1 ×10⁻⁶ cm/s; Activity (Plasma): 1.9 µM
20 | CN(C)CC(=O)N(C)c1ccc2c(c1)CCN2C(=O)c1cc(C(N)=O)nn1-c1ccc2onc(N)c2c1 | 6.8 | – | – | –
21 | Nc1noc2ccc(-n3nc(C(F)(F)F)cc3C(=O)N3CCc4cc(-c5ccccc5S(N)(=O)=O)ccc43)cc12 | 2.7 | > 21000 | > 2500 | bioavailability [2]: 66%; half-life [3]: 4 h; Vd [4]: 2 L/kg; clearance [5]: 10.5 mL/min/kg; Activity (Plasma): 28 µM
22 | CS(=O)(=O)c1ccccc1-c1ccc(NC(=O)c2cc(C(F)(F)F)nn2-c2ccc3onc(N)c3c2)c(F)c1 | – | – | > 5200 | –
23 | CS(=O)(=O)c1ccccc1-c1ccc2c(c1)C(O)CCN2C(=O)c1cc(C(F)(F)F)nn1-c1ccc2onc(N)c2c1 (racemic) | 1400 | > 6300 | > 4200 | –
24 | CN(C)Cc1nccn1-c1ccc(NC(=O)c2cc(C(F)(F)F)nn2-c2ccc3onc(N)c3c2)c(F)c1 [RAZAXABAN] | – | – | – | Vdss (Canis familiaris): 3.4 L/kg; clearance [5]: 18.3 mL/min/kg
